Measured values taken from ChEMBL document CHEMBL1144753, “Inhibitors of DNA polymerase beta: activity and mechanism” (Bioorg Med Chem, 2008).
Active and inactive are the calls of the source. No cut-off for these calls is given here.

Legend:
[1] = tested on: A549; assay: Effect on DNA polymerase beta expression in human A549 cells at 25 uM after 48 hrs by Western blot analysis; type: functional, cell-based
Outline: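 A549 cells grown at 37 °C, 5% CO2 in Kaighn's F12 with 10% fetal calf serum, exposed 48 h to inhibitor at 25 μM (final DMSO <0.05%). Whole-cell extracts made by freeze/thaw, then resolved on 15% SDS-PAGE and blotted to PVDF. Probed with anti-human pol β antibody, with anti-β-actin as loading control. HRP detection; bands scanned and quantified.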

[2] = tested on: A549; assay: Inhibition of bleomycin-induced unscheduled DNA synthesis in human A549 cells at 25 uM; type: functional, cell-based
Outline: (§1)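 A549 cells (~5×10^5) treated with 10 mM bleomycin for 30 min at 37 °C. DMSO, 10 mM hydroxyurea, 2 mM nicotinamide, 5 μCi [3H]thymidine and inhibitor then added, triplicate flasks per concentration. Incubated 3 h, stopped with ice-cold saline. Cells pelleted and treated with ice-cold 5% TCA for 30 min; incorporated radioactivity read by scintillation counting.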

[3] = target: DNA polymerase beta (Rattus norvegicus) (UniProt P06766); assay: Inhibition of lyase activity of DNA polymerase beta
[4] = target: DNA polymerase beta (Rattus norvegicus) (UniProt P06766); assay: Inhibition of polymerase activity of DNA polymerase beta
[5] = tested on: A549; assay: Cytotoxicity against human A549 cells after 48 hrs by MTT assay; details: A549, 48 h
[6] = tested on: A549; assay: Effect on DNA polymerase beta expression in human A549 cells at 6 uM after 48 hrs by Western blot analysis; type: functional, cell-based
Outline: (§2)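 A549 cells grown in Ham's F12K with 10% fetal calf serum, exposed 48 h to compound. Whole-cell extracts prepared by freeze/thaw lysis, cleared at 15,000 × g. Extracts resolved on 15% SDS-PAGE, transferred to PVDF and probed with anti-human pol β antibody. Anti-β-actin served as loading control. HRP anti-goat IgG detection, followed by densitometric quantification.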

[7] = tested on: A549; assay: Effect on DNA polymerase beta expression in human A549 cells at 3 uM after 48 hrs by Western blot analysis; type: functional, cell-based; outline: as §2
[8] = tested on: A549; assay: Inhibition of bleomycin-induced unscheduled DNA synthesis in human A549 cells at 3 uM; type: functional, cell-based
Outline: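 A549 cells (~5×10^5) treated with 10 mM bleomycin for 30 min at 37 °C. Then 10 mM hydroxyurea, 2 mM nicotinamide, 5 µCi [3H]thymidine and inhibitor added, incubated 3 h. Stopped with ice-cold saline. Cells collected and TCA-precipitated on ice 30 min for scintillation counting of incorporated label. Run in triplicate.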

[9] = tested on: A549; assay: Inhibition of bleomycin-induced unscheduled DNA synthesis in human A549 cells at 6 uM; type: functional, cell-based; outline: as §1

CC1(C)CC[C@]2(C(=O)O)CC[C@]3(C)C(=CC[C@@H]4[C@@]5(C)CC[C@H](O)C(C)(C)[C@@H]5CC[C@]43C)[C@@H]2C1 [OLEANOLIC_ACID]
Activity [1]: inactive
Activity [2]: Active
IC50 [3]: 26.3 µM
IC50 [4]: 25 µM
IC50 [5]: > 100 µM

CC[C@H](/C=C/[C@@H](C)[C@H]1CC[C@H]2[C@@H]3CC=C4C[C@@H](O)CC[C@]4(C)[C@H]3CC[C@]12C)C(C)C [STIGMASTEROL]
Activity [6]: inactive
IC50 [3]: 60.3 µM
IC50 [4]: > 250 µM
IC50 [5]: 98.2 µM

C=C(C)[C@@H]1CC[C@]2(C(=O)O)CC[C@]3(C)[C@H](CC[C@@H]4[C@@]5(C)CC[C@H](O)C(C)(C)[C@@H]5CC[C@]43C)[C@@H]12 [BETULINIC ACID]
Activity [7]: inactive
Activity [8]: Active
IC50 [5]: 6.65 µM

O=c1ccc2ccc(Oc3cc4ccc(O)cc4oc3=O)cc2o1 [EDGEWORIN]
Activity [6]: inactive
Activity [9]: Active
IC50 [5]: 80.2 µM
